Publication PMC4506688 (Pharmacology Research & Perspectives, 2015)

Columns and labels:
[1] = biological target: CB1 (Homo sapiens, UniProt P21554); assay: ACTOne cell-based cAMP assay in HEK-CNG+CB1 cells; settings: HEK-CNG+CB1, control agonist
[2] = system: parental HEK-CNG cells; assay: ACTOne cell-based cAMP assay in parental HEK-CNG cells; design: species or system human
[3] = biological target: CB2 (Homo sapiens, UniProt P34972); assay: ACTOne cell-based cAMP assay in HEK-CNG+CB2 cells; settings: HEK-CNG+CB2, control agonist
[4] = system: C8B4 murine microglia; assay: On cell polarization assay; type: cell-based; settings: 1 μg/mL LPS, ligand at EC50 added 1 h after LPS, 24 h
Summary of the method: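 C8B4 microglia were seeded at 20,000 cells/well in DMEM with 10% FBS, then switched to 1% FBS the next day. On day 3, LPS was added (final 1 μg/mL), followed 1 h later by the test compound in LPS-containing medium. After 24 h, cells were given anti-CD16/32 or anti-CD206 antibody (2 μg/mL, 2 h), then a SULFO-TAG secondary (2 h). The electrochemiluminescence read-out was normalized to LPS control and analyzed by ANOVA.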

[5] = reported; ref Wohnsland and Faller [2001]; cited from earlier work

CB2, sequence (P34972 whole entry): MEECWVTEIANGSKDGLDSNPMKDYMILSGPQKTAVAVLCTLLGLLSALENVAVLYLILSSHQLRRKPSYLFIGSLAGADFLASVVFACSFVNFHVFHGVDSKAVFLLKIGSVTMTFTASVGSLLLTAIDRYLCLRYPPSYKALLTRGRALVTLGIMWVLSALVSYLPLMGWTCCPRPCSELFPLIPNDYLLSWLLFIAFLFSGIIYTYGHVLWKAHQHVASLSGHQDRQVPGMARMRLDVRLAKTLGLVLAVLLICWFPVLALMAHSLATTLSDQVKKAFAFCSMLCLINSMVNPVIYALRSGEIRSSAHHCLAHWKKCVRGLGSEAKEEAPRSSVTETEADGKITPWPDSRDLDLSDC
CB1, sequence (P21554 whole entry): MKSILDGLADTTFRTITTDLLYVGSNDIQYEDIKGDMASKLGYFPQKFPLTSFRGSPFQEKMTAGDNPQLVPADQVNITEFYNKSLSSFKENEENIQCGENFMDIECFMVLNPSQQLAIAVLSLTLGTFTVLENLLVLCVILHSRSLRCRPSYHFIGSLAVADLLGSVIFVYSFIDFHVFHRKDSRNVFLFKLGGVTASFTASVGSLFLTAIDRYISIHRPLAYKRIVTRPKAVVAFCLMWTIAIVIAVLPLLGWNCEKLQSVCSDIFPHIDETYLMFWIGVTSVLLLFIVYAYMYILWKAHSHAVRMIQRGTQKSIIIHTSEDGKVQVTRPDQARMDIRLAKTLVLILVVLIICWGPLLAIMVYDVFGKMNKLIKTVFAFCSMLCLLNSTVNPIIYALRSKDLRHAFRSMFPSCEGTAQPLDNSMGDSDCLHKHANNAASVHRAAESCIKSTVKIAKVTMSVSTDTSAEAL

Molecule	CD16/32 (M1 marker) expression compared to LPS control [4]	CD206 (M2 marker) expression compared to LPS control [4]	also measured
CCCCCCC(C)(C)c1ccc([C@@H]2C[C@H](O)CC[C@H]2CCCO)c(O)c1 [CP 55,940, 2-[(1R,2R,5R)-5-hydroxy-2-(3-hydroxypropyl)cyclohexyl]-5-(2-methyloctan-2-yl)phenol]			Average reduction in cAMP response [1]: 90%; Change in cAMP-driven fluorescence / cAMP response [2]: no response was observed; Average reduction in cAMP response [3]: 90%
CCCCCCC(C)(C)c1cc(OC)c([C@@H]2C=C(CO)[C@@H]3C[C@H]2C3(C)C)c(OC)c1 [HU 308]	only HU 308 did so significantly (P < 0.001)	significantly decreased CD206	
CCCC(C)(C)c1ccc2c(c1)OC(C)(C)[C@@H]1CC=C(C)C[C@@H]21 [JWH 133]	decreased CD16/32 expression compared to LPS controls	significantly decreased CD206	
CN1C(C(=O)Nc2ccccn2)=C(O)c2ccccc2S1(=O)=O [piroxicam]			Absorbed in humans [5]: 90–100%
SR 144528	also decreased CD16/32 expression in comparison to LPS control	significantly increased CD206	
